Source: ChEMBL document CHEMBL4330160, “Prenylated Indole Diterpene Alkaloids from a Mine-Soil-Derived Tolypocladium sp” (J Nat Prod, 2019)
Values after ≈ are worked out from the molar mass of the structure shown. Active and inactive are the calls of the source. No cut-off for these calls is given here.

Assays:
Fusarium oxysporum = assay: Antifungal activity against Fusarium oxysporum Schlecht after 3 to 7 days by microbroth dilution method; assay type: functional, organism-based
Summary of the method: (§1)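 Microbroth dilution with fungal cultures at 10^4 mycelia fragments/mL. Test samples and ketoconazole were 1 mg/mL DMSO stocks. 180 μL culture plus 20 μL stock in the first well gave 100 μg/mL final, followed by serial dilution. Run in triplicate, incubated at 28 °C for 3−7 days, and MIC determined.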

Alternaria solani = assay: Antifungal activity against Alternaria solani Sorauer after 3 to 7 days by microbroth dilution method; assay type: functional, organism-based; summary of the method: as §1
Rhizoctonia solani = assay: Antifungal activity against Rhizoctonia solani after 3 to 7 days by microbroth dilution method; assay type: functional, organism-based; summary of the method: as §1
[1] = tested on: Alternaria sp. 'fragaria'; assay: Antifungal activity against Alternaria fragaria after 3 to 7 days by microbroth dilution method; assay type: functional; summary of the method: as §1
Bacillus cereus = assay: Antibacterial activity against Bacillus cereus after 3 to 7 days by broth dilution assay; assay type: functional
Staphylococcus aureus = assay: Antibacterial activity against Methicillin-resistant Staphylococcus aureus after 3 to 7 days by broth dilution assay; assay type: functional
Summary of the method: (§2)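 Modified broth dilution with bacterial suspensions at 10^6 CFU/mL. Test and ciprofloxacin control stocks were 1 mg/mL in DMSO. Serial dilution and MIC read-out followed the antifungal microdilution procedure.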

Micrococcus luteus = assay: Antibacterial activity against Micrococcus lysodeikticus after 3 to 7 days by broth dilution assay; assay type: functional
Salmonella paratyphi = assay: Antibacterial activity against Bacterium paratyphosum after 3 to 7 days by broth dilution assay; assay type: functional, Salmonella enterica subsp. enterica serovar Paratyphi A; conditions: Salmonella enterica; summary of the method: as §2
Bacillus subtilis = assay: Antibacterial activity against Bacillus subtilis after 3 to 7 days by broth dilution assay; assay type: functional
Klebsiella aerogenes = assay: Antibacterial activity against Enterobacter aerogenes after 3 to 7 days by broth dilution assay; assay type: functional
Corynespora cassiicola = assay: Antifungal activity against Corynespora cassiicola after 3 to 7 days by microbroth dilution method; assay type: functional
Summary of the method: (§3)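 Microbroth dilution with fungal inoculum at 10^4 mycelial fragments/mL. Stock solutions were 1 mg/mL in DMSO. 20 μL stock was added to 180 μL culture, giving a top final concentration of 100 μg/mL, then serially diluted, in triplicate. Plates were held at 28 °C for 3–7 days and read for MIC; ketoconazole was the positive control.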

Alternaria alternata = assay: Antifungal activity against Alternaria alternata after 3 to 7 days by microbroth dilution method; assay type: functional; summary of the method: as §3
Botrytis cinerea = assay: Antifungal activity against Botrytis cinerea Pers. after 3 to 7 days by microbroth dilution method; assay type: functional; summary of the method: as §3
[2] = Antifungal activity against Cercospora personata after 3 to 7 days by microbroth dilution method; assay type: functional; conditions: Nothopassalora personata; summary of the method: as §3
Verticillium dahliae = assay: Antifungal activity against Verticillium dahliae Kleb after 3 to 7 days by microbroth dilution method; assay type: functional; summary of the method: as §3
Sclerotinia sclerotiorum = assay: Antifungal activity against Sclerotinia sclerotiorum after 3 to 7 days by microbroth dilution method; assay type: functional; summary of the method: as §3
A549 = assay: Cytotoxicity against human A549 cells after 48 hrs by CCK8 assay; assay type: functional, cell-based; conditions: A549, 48 h
Summary of the method: (§4)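 Cells grown in DMEM with 10% FBS at 37 °C, 5% CO2. Seeded at 5000 cells/well and left 16 h, then exposed to a range of concentrations in growth medium for 48 h. Viability read by CCK-8 absorbance as percent of untreated control. IC50 taken from a sigmoidal curve; camptothecin was the positive control.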

Huh-7 = assay: Cytotoxicity against human HuH7 cells after 48 hrs by CCK8 assay; assay type: functional, cell-based; conditions: Huh-7, 48 h; summary of the method: as §4
LN-229 = assay: Cytotoxicity against human LN229 cells after 48 hrs by CCK8 assay; assay type: functional, cell-based; conditions: LN-229, 48 h; summary of the method: as §4
[3] = Cytotoxicity against human MGC cells after 48 hrs by CCK8 assay; assay type: functional, cell-based; summary of the method: as §4
MHCC97H = assay: Cytotoxicity against human MHCC97H cells after 48 hrs by CCK8 assay; assay type: functional, cell-based
Summary of the method: (§5)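 Cultured in DMEM with 10% FBS at 37 °C under 5% CO2. After a 16 h attachment, cells were treated with varying concentrations for 48 h. CCK-8 absorbance was expressed as percent of control and IC50 derived by sigmoidal curve fitting; camptothecin was the positive control.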

LoVo = assay: Cytotoxicity against human LoVo cells after 48 hrs by CCK8 assay; assay type: functional, cell-based; summary of the method: as §5
MDA-MB-231 = assay: Cytotoxicity against human MDA231 cells after 48 hrs by CCK8 assay; assay type: functional, cell-based; conditions: MDA-MB-231, 48 h
Summary of the method: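 MDA231 cells kept in DMEM with 10% FBS at 37 °C, 5% CO2. Seeded at 10 000 cells/well and settled 16 h, then given graded concentrations for 48 h. Viability measured by CCK-8 absorbance relative to control cells, with IC50 from a sigmoidal fit; camptothecin served as the positive control.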

Homo sapiens = organism: Homo sapiens; assay: Cytotoxicity against human T1224 cells in patient-derived organoid model after 48 hrs by CCK8 assay; assay type: functional, cell-based
Summary of the method: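 Patient-derived HCC cells (50 000) were embedded in Matrigel, set 20 min at 37 °C, then grown 6–8 days in DMEM/F12 with B27, 0.01% BSA, 2 mM glutamine, penicillin/streptomycin, 10 ng/mL FGF basic, 50 ng/mL EGF and 50 ng/mL HGF to form organoids. Medium was changed every 2 days.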

Structure (SMILES) | Activity (Fusarium oxysporum) | Activity (Alternaria solani) | Activity (Rhizoctonia solani) | MIC [1] [µg/mL] | MIC (Staphylococcus aureus) [µg/mL] | also measured
COC(C)(C)[C@@H](O)Cc1cccc2[nH]c3c(c12)C[C@@H]1CC[C@@]2(O)[C@@]45O[C@@H]4[C@H](O)[C@@H](C(C)(C)O)O[C@H]5CC[C@]2(C)[C@@]31C | Active | Active | Active | 6.25 to 50 (≈ 11 to 87.8 µM) |  | 
CC(C)=CCc1cccc2[nH]c3c(c12)C[C@@H]1CC[C@]2(O)[C@](C)(CCC(=O)[C@@]24O[C@@H]4[C@@H]2O[C@H](C=C(C)C)OC(C)(C)[C@@H]2O)[C@@]31C | Active | Active | Active |  | 12.5 to 25 (≈ 20.7 to 41.4 µM) | MIC (Bacillus cereus): 12.5 to 25 µg/mL (≈ 20.7 to 41.4 µM); MIC (Micrococcus luteus): 12.5 to 25 µg/mL (≈ 20.7 to 41.4 µM); MIC (Salmonella paratyphi): 12.5 to 25 µg/mL (≈ 20.7 to 41.4 µM); MIC (Bacillus subtilis): 12.5 to 25 µg/mL (≈ 20.7 to 41.4 µM); MIC (Klebsiella aerogenes): 12.5 to 25 µg/mL (≈ 20.7 to 41.4 µM)
CC(C)(O)[C@H]1O[C@H]2CC[C@@]3(C)[C@@](O)(CC[C@H]4Cc5c([nH]c6cccc(C[C@H](O)C(C)(C)Cl)c56)[C@@]43C)[C@]23O[C@@H]3[C@@H]1O | Active | Active | Active | 6.25 to 50 (≈ 10.9 to 87.1 µM) | 50 (≈ 87.1 µM) | 
CC(C)(O)[C@H]1O[C@H]2CC[C@@]3(C)[C@@](O)(CC[C@H]4Cc5c([nH]c6cc(C[C@H](O)C(C)(C)Cl)ccc56)[C@@]43C)[C@]23O[C@@H]3[C@@H]1O | Active | Active | Active | 6.25 to 50 (≈ 10.9 to 87.1 µM) |  | 
CC(C)=C[C@H]1O[C@H]2[C@H]3O[C@@]34[C@H](CC[C@@]3(C)[C@@]4(O)CC[C@H]4Cc5c([nH]c6cc(C[C@H](O)C(C)(C)O)ccc56)[C@@]43C)O[C@@H]2C(C)(C)O1 | Active | Active | Active | 6.25 to 50 (≈ 10.1 to 80.4 µM) |  | 
CC(C)=C[C@H]1O[C@H]2[C@H]3O[C@@]34[C@H](CC[C@@]3(C)[C@@]4(O)CC[C@H]4Cc5c([nH]c6cccc(C[C@H](O)C(C)(C)Cl)c56)[C@@]43C)O[C@@H]2C(C)(C)O1 | Active | Active | Active | 6.25 to 50 (≈ 9.76 to 78.1 µM) |  | 
CC(C)(O)[C@@H](O)Cc1cccc2[nH]c3c(c12)C[C@@H]1CC[C@@]2(O)[C@@]45O[C@@H]4[C@@H]4O[C@H]([C@H]6OC6(C)C)OC(C)(C)[C@H]4O[C@H]5CC[C@]2(C)[C@@]31C | Active | Active | Active | 6.25 to 50 (≈ 9.8 to 78.4 µM) |  | 
CC(=O)N1CCN(c2ccc(OCC3COC(Cn4ccnc4)(c4ccc(Cl)cc4Cl)O3)cc2)CC1 (configuration not stated) [KETOCONAZOLE] |  |  |  | 0.78 (≈ 1.47 µM) |  | MIC (Corynespora cassiicola): 0.78 to 1.56 µg/mL (≈ 1.47 to 2.94 µM); MIC (Alternaria alternata): 0.78 to 1.56 µg/mL (≈ 1.47 to 2.94 µM); MIC (Botrytis cinerea): 0.78 to 1.56 µg/mL (≈ 1.47 to 2.94 µM); MIC [2]: 0.78 to 1.56 µg/mL (≈ 1.47 to 2.94 µM); MIC (Verticillium dahliae): 0.78 to 1.56 µg/mL (≈ 1.47 to 2.94 µM); MIC (Sclerotinia sclerotiorum): 0.78 to 1.56 µg/mL (≈ 1.47 to 2.94 µM)
CC(C)(Cl)[C@H](O)Cc1ccc2c3c([nH]c2c1)[C@@]1(C)[C@@H](CC[C@@]2(O)[C@@]45O[C@@H]4[C@@H]4O[C@H]([C@H]6OC6(C)C)OC(C)(C)[C@H]4O[C@H]5CC[C@@]21C)C3 | Active | Active | Active | 6.25 to 50 (≈ 9.52 to 76.2 µM) |  | 
O=C(O)c1cn(C2CC2)c2cc(N3CCNCC3)c(F)cc2c1=O [CIPROFLOXACIN] |  |  |  |  | 1.56 (≈ 4.71 µM) | MIC (Bacillus cereus): 0.78 µg/mL (≈ 2.35 µM); MIC (Micrococcus luteus): 0.78 to 1.56 µg/mL (≈ 2.35 to 4.71 µM); MIC (Salmonella paratyphi): 0.78 to 1.56 µg/mL (≈ 2.35 to 4.71 µM); MIC (Bacillus subtilis): 0.78 to 1.56 µg/mL (≈ 2.35 to 4.71 µM); MIC (Klebsiella aerogenes): 0.78 to 1.56 µg/mL (≈ 2.35 to 4.71 µM)
CC(C)=C[C@H]1O[C@H]2[C@H]3O[C@@]34[C@H](CC[C@@]3(C)[C@@]4(O)CC[C@H]4Cc5c([nH]c6cccc(C[C@H](O)C(C)(C)O)c56)[C@@]43C)O[C@@H]2C(C)(C)O1 | Active | Active | Active | 6.25 to 50 (≈ 10.1 to 80.4 µM) |  | 
CC(C)=CCc1cccc2[nH]c3c(c12)C[C@@H]1CC[C@@]2(O)[C@@]45O[C@@H]4[C@H](O)[C@@H](C(C)(C)O)O[C@H]5CC[C@]2(C)[C@@]31C | Active | Active | Active | 6.25 to 50 (≈ 12 to 95.8 µM) | 12.5 (≈ 24 µM) | MIC (Corynespora cassiicola): 6.25 to 25 µg/mL (≈ 12 to 47.9 µM); MIC (Alternaria alternata): 6.25 to 25 µg/mL (≈ 12 to 47.9 µM); MIC (Botrytis cinerea): 6.25 to 25 µg/mL (≈ 12 to 47.9 µM); MIC [2]: 6.25 to 25 µg/mL (≈ 12 to 47.9 µM); MIC (Verticillium dahliae): 6.25 to 25 µg/mL (≈ 12 to 47.9 µM); MIC (Sclerotinia sclerotiorum): 6.25 to 25 µg/mL (≈ 12 to 47.9 µM); MIC (Bacillus cereus): 25 µg/mL (≈ 47.9 µM); IC50 (A549): 16.3 to 37.8 µM; IC50 (Huh-7): 16.3 to 37.8 µM; IC50 (LN-229): 16.3 to 37.8 µM; IC50 [3]: 16.3 to 37.8 µM; IC50 (MHCC97H): 16.3 to 37.8 µM; IC50 (LoVo): 16.3 to 37.8 µM; IC50 (MDA-MB-231): 16.3 to 37.8 µM; Activity (Homo sapiens): Active
CC[C@@]1(O)C(=O)OCc2c1cc1n(c2=O)Cc2cc3ccccc3nc2-1 [CAMPTOTHECIN] |  |  |  |  |  | IC50 (A549): 0.00032 to 0.0318 µM; IC50 (Huh-7): 0.00032 to 0.0318 µM; IC50 (LN-229): 0.00032 to 0.0318 µM; IC50 [3]: 0.00032 to 0.0318 µM; IC50 (MHCC97H): 0.00032 to 0.0318 µM; IC50 (LoVo): 0.00032 to 0.0318 µM; IC50 (MDA-MB-231): 0.00032 to 0.0318 µM
